Shown are actives, neighbours in structure and some others; about 6.4% of the full set was active somewhere.
HUVEC prolif 384 – blocks proliferation of human endothelial cells; viability, % at 10 µM (by protocol); 1.1% of 86,000 active; HUVEC proliferation, CellTiter-Glo luminescence, 72 h; hits give low values; AID 648;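 active = viability at or below 30%; inactive = viability above 30%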
H69AR inhibit – blocks growth of human H69AR lung tumor cells; H69AR lung tumor viability, ATP luminescence, 72 h; hits give low values; viability, % at 10 µM; 6% of 85,000 active; AID 598;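 active = viability at or below 40%; inactive = viability above 40%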;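 note: multidrug resistant small cell line overexpressing MRP-1 efflux transporter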
Fibroblast inh – blocks proliferation of human lung fibroblasts; LL 47 human lung fibroblast viability, ATP luminescence; hits give low values; viability, % at 10 µM; 1.1% of 85,000 active; AID 719;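 active = viability at or below 50% in the single dose screen; inactive = viability above 50%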;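 note: compound exposure lasted 72 h before the ATP readout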
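Assay system: human lung fibroblast line LL 47, low passage. Input: 1,150 fibroblasts seeded per well. Times: overnight cell rest, 72 h compound treatment at 37 °C. Evaluation: % viability of median cell-only signal. Technique: luminescent ATP detection, CellTiter-Glo. Control set: cell-only wells, no compound.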
tolC growth inh – blocks growth of E. coli BW25113 tolC mutant; OD615; growth inhibition, % at 10 µM (by protocol); 2.2% of 65,000 active; AID 573;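 active = growth inhibition at or above a cutoff equal to the mean over every tested compound plus 3 SD, cut at about 60% in these data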;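 note: growth measured after 20 h incubation at 37 °C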
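Material: E. coli BW25113 ΔtolC::kan, tolC deletion mutant strain. Measure: percent growth inhibition. Schedule: 37 °C, 20 h exposure. Doses: single-point testing at 10 µM. Signal: A615 absorbance measurement. Buffer or medium: kanamycin-containing LB broth (50 µg/mL).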
E coli WT exp – growth inhibitors of E. coli BW25113 wild type | OD600 absorbance | growth inhibition, % at 100 µM | 0.15% of 98,000 active;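 active = growth inhibition above about 50% at one test dose, limit read from the data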;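 note: growth measured after 20 h incubation at 37 °C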
Jurkat viability – cytotoxic compounds reducing Jurkat cell viability; Jurkat E6.1 viability, ATP luminescence, 48 h; inhibition, % at 4 µM; 1.2% of 56,000 active; AID 463;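 active = inhibition above the mean inhibition of all tested compounds plus 3 SD, cut at about 28% in these data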
Hits are given with their value; - = inactive; . = no result given.

SMILES	HUVEC prolif 384	H69AR inhibit	Fibroblast inh	tolC growth inh	E coli WT exp	Jurkat viability
CCc1nnc(NC(=O)C2CCCN2S(=O)(=O)c2ccc(F)cc2)s1 (stereo not drawn)	-	-	-	-	-	-
Cc1ccc(S(=O)(=O)Nc2ccccc2-c2ccccc2NS(=O)(=O)c2ccc(C)cc2)cc1	.	.	.	.	-	.
COc1ccc(S(=O)(=O)N/N=C(/C)c2cccc(NC(=O)c3ccccc3Cl)c2)cc1	.	.	.	.	-	.
Cc1nc2sccn2c1-c1csc(NCc2ccccc2)n1	-	-	-	-	-	67
O=C(O)c1cccc(NC(=O)c2cccc(S(=O)(=O)N3CCCCC3)c2)c1	-	-	-	-	-	-
CC(C)CCNC(=O)c1nnc(Cc2ccc(Cl)cc2)o1	-	-	-	.	-	.
CN(C)/C=N/c1sc2c(c1C#N)CC(C)(C)NC2(C)C	-	-	-	.	.	.
O=C(Nc1ccc2oc(-c3ccccc3Cl)nc2c1)c1cncc(Br)c1	17	18	-	-	-	-
O=C(CSc1nc2[nH]ncc2c(=O)n1-c1ccccc1)c1ccc2c(c1)OCCO2	-	17	-	-	-	-
Cc1cnc(C(=O)Nc2ccccc2F)cn1	-	-	-	.	-	.
Cc1ccc(-c2nn(-c3ccccc3)c3[nH]c(=O)c(CNCc4ccccc4)cc23)cc1	4.8	-	-	.	.	.
Cc1ccc(S(=O)(=O)c2cc3c(=O)n4ccccc4nc3n(CC3CCCO3)c2=N)cc1C (stereo not drawn)	-	-	-	-	.	-
CC(=O)[C@H]1[C@@H]2C(=O)N(c3cccc(Cl)c3)C(=O)[C@@H]2[C@H]2c3ccccc3C=CN21	-	-	-	-	-	.
Cc1cccc(NC(=O)c2oc3ccc(S(=O)(=O)N4CCOCC4)cc3c2C)c1C	-	35	-	-	-	-
CCOc1ccc(OCC)c(NS(=O)(=O)c2ccc3c(c2)CCN3C(=O)C2CCC2)c1	-	-	-	.	-	.
Cc1ccccc1C(=O)c1cccn1CC(=O)NCCN1CCN(c2cccc(C)c2C)CC1	6.1	5.2	-	.	-	.
Cc1cc2c(cc1C)CSC(c1c(O)ccc3ccccc13)SC2	1.7	1.6	-	.	-	.
CC(=O)C1(C)OC(N)=C(C#N)C(c2ccccc2)C1(C#N)C#N (stereo not drawn)	-	38	-	-	-	.
O=C(Nc1nc2c(s1)CCCC2)C1COc2ccccc2O1 (stereo not drawn)	-	-	-	-	-	-
Cc1noc(C)c1S(=O)(=O)N1CCCC(C(=O)NCc2ccccn2)C1 (stereo not drawn)	.	.	.	-	-	-
COc1ccc(N2C(N)=NC(N)=NC2(C)C)cc1	-	-	-	.	-	.
Cc1sc(NC(=O)c2ccco2)nc1-c1ccc2c(c1)CC(C)N2C(=O)C1CC1 (stereo not drawn)	-	.	-	-	-	64
CN(C)c1nc(N)nc(CSc2nnnn2-c2ccccc2)n1	-	-	-	.	-	.
CCOc1ccc(OCC)c(NC(=O)CN2CCC(NC(=O)c3cccc(F)c3)CC2)c1	-	-	-	-	-	.
N#CC(c1ccc(Cl)cc1)c1ccc2c(C(F)(F)F)cc(C(F)(F)F)nc2n1 (stereo not drawn)	27.2	4.6	18.5	.	-	.
SMILES	HUVEC prolif 384	H69AR inhibit	Fibroblast inh	tolC growth inh	E coli WT exp	Jurkat viability
COc1ccc2c(CC(=O)NCc3ccc4c(c3)OCO4)coc2c1	-	-	-	-	-	-
O=C(CCNc1cccc(Cl)c1)c1ccco1	-	2.2	-	-	-	-
O=C1CC(c2ccco2)CC(O)=C1C=Nc1ccc(Br)cc1 (stereo not drawn)	-	-	-	.	-	.
O=C1C2C3CCC(C3NCc3ccccc3)C2C(=O)N1Cc1ccccc1 (stereo not drawn)	.	.	.	.	-	.
O=C(Nc1nccs1)c1c(O)c2cccc3c2n(c1=O)CCC3	-	4.0	49	-	-	-
Cc1oc2c(C)c3oc(=O)c4c(c3cc2c1C)CCCC4	-	14	.	-	-	-
Cc1ccccc1OCc1nc(-c2ccc(NC(=O)c3ccco3)cc2)no1	-	-	-	-	-	.
Cc1c(C(=O)NCc2cccnc2)oc2ccc(S(=O)(=O)N3CC(C)CC(C)C3)cc12 (stereo not drawn)	-	-	-	-	-	-
CCc1cc2cc(C(=O)N3CCN(Cc4ccccc4)CC3)sc2s1	-	-	-	98	-	-
COc1cccc(-c2nc(-c3ccccn3)no2)c1OC	-	-	-	-	-	-
O=Cc1ccc(Sc2nnc(-c3ccccc3)o2)c([N+](=O)[O-])c1	2.4	2.0	-	.	-	.
Cc1csc(NC(=O)c2cccc(Cn3nc(C)c(Br)c3C)c2)n1	-	-	-	72.6	-	-
CN1CCN(c2nc(NCCOC34CC5CC(CC(C5)C3)C4)nc(OCC(F)(F)F)n2)CC1	9.5	1.9	-	-	-	-
COc1cccc(C(=O)Nc2ccc(-c3nnc(-c4ccco4)o3)cc2)c1	.	.	.	-	-	.
CCc1cccc(NC(=O)CSC2=NS(=O)(=O)c3ccccc32)c1	-	3.5	50	.	-	.
Cc1ccc(-c2nc(-c3ccccn3)no2)cc1	.	.	.	-	-	35.1
CCOC(=O)Cc1csc(NC(=O)NC2(C(F)(F)F)Oc3ccc(Cl)cc3O2)n1 (stereo not drawn)	.	.	.	.	-	.
CCc1ccc2[nH]c(=O)c(C(c3nnnn3CC3CCCO3)N3CCCc4ccccc43)cc2c1 (stereo not drawn)	-	20	-	-	-	-
CCOc1cccc(NC(=O)CSc2nc(C)c3c(c2C#N)CCCC3)c1	-	-	-	.	-	.
COc1ccc2oc(C(=O)c3ccccc3)c(NC(=O)CN3CCN(C)CC3)c2c1	-	0.7	-	-	-	-
Cc1ccc(-c2csc3ncnc(NCCN4CCOCC4)c23)cc1	-	27	-	.	-	.
Cc1ccc(/C(N)=N/OC(=O)COc2ccccc2Cl)cc1	.	.	.	.	-	.
CNc1ccc(Br)cc(C(=O)/C=C/c2cc(OC)ccc2OC)c1=O	-	0.6	-	.	.	.
COc1ccc(OC)c(S(=O)(=O)Nc2ccc(O)c(Sc3ncn[nH]3)c2)c1	.	.	.	-	-	-
CC(=O)Oc1ccc(N2C(=O)C3C4C=CC(CO)(O4)C3C2=O)cc1 (stereo not drawn)	-	-	-	.	-	.
SMILES	HUVEC prolif 384	H69AR inhibit	Fibroblast inh	tolC growth inh	E coli WT exp	Jurkat viability
Cc1ccc(NCc2nnc(SCC(=O)NCCc3ccccc3)n2C)cc1	-	-	-	-	-	-
Cc1cc(NC(=O)c2ccc(S(=O)(=O)N3CCOCC3)cc2)nc2c1c(=O)oc1ccccc12	.	.	.	-	-	.
CCOC(=O)c1cc(-c2ccncc2)nc2c1c(C)nn2C	-	33	-	-	-	-
COc1ccc2c(c1)c(C(=O)CNc1nc(C)cs1)c(C)n2C	-	-	-	-	-	-
CCC(=O)Nc1cc(C(=O)OC(C(=O)c2ccc(C)c(C)c2)c2ccccc2)ccc1C (stereo not drawn)	.	.	.	.	-	.
Cc1ccc(NC(=O)CCC(=O)OCC(=O)c2ccc(Oc3ccc([N+](=O)[O-])cc3)cc2)c(C)c1	.	.	.	.	-	.
CCOC(=O)CSc1cccc2cccnc12	-	0.3	46	-	-	-
